Results from ChEMBL document CHEMBL1146542, “Cytotoxic flavone analogues of vitexicarpin, a constituent of the leaves of Vitex negundo” (J Nat Prod, 2003).
≈ marks a conversion by molar mass, not a printed value. Calls of active or inactive are those of the source. The rule behind the calls is not given here.

Assays:
Col2 = experiment: Cytotoxicity against human Col2 cells; type: functional; conditions: read-out: ED50 (the source's name)
[1] = Cytotoxicity against human telomerase reverse transcriptase expressing RPE1 cells; type: cell-based, TERT-RPE1; conditions: read-out: ED50 (the source's name)
[2] = Cytotoxicity against HUVEC; type: cell-based; conditions: human, read-out: ED50 (the source's name)
KB [3] = experiment: Cytotoxicity against human KB cells; type: functional; conditions: read-out: ED50 (the source's name)
LNCaP [4] = experiment: Cytotoxicity against human LNCAP cells; type: functional; conditions: read-out: ED50 (the source's name)
Lu1 [5] = experiment: Cytotoxicity against human Lu1 cells; type: functional; conditions: read-out: ED50 (the source's name)
LNCaP [6] = experiment: Inhibition of human LNCAP cells propagated in hollow fibers via intraperitoneal site of NCr nu/nu mouse at 10 to 40 mg/kg, ip once daily after 7 days of implantation relative to control; type: functional; conditions: dose mg/kg 10-40
In short: (§1)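 Hollow fiber assay in mice with KB, LNCaP and Lu1 cells, with fibers placed at intraperitoneal and subcutaneous sites. Compound given ip at 10, 20 and 40 mg/kg. Read-out was percent growth inhibition of the cells at each site versus control, and body weight of the mice was monitored.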

LNCaP [7] = experiment: Inhibition of human LNCAP cells propagated in hollow fibers via subcutaneous site of NCr nu/nu mouse at 10 to 40 mg/kg, ip once daily after 7 days of implantation relative to control; type: functional; conditions: dose mg/kg 10-40; in short: as §1
KB [8] = experiment: Inhibition of human KB cells propagated in hollow fibers via subcutaneous site of NCr nu/nu mouse at 10 to 40 mg/kg, ip once daily after 7 days of implantation relative to control; type: functional; conditions: dose mg/kg 10-40; in short: as §1
Lu1 [9] = experiment: Inhibition of human Lu1 cells propagated in hollow fibers via intraperitoneal site of NCr nu/nu mouse at 10 to 40 mg/kg, ip once daily after 7 days of implantation relative to control; type: functional, organism-based; in short: as §1
Lu1 [10] = experiment: Inhibition of human Lu1 cells propagated in hollow fibers via subcutaneous site of NCr nu/nu mouse at 10 to 40 mg/kg, ip once daily after 7 days of implantation relative to control; type: functional; conditions: dose mg/kg 10-40; in short: as §1
P388 = experiment: In vivo growth inhibition of mouse P388 cells at 135 mg/kg, ip relative to control; type: functional; conditions: route intraperitoneal
In short: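 Mouse P-388 leukemia model run under a standard protocol. Compound given intraperitoneally at 135 mg/kg/injection, and activity was expressed as T/C value (%).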

| SMILES | EC50 (Col2) [µg/mL] | CC50 [1] [µg/mL] | CC50 [2] [µg/mL] | EC50 (KB [3]) [µg/mL] | EC50 (LNCaP [4]) [µg/mL] | EC50 (Lu1 [5]) [µg/mL] | inhibition (INH) (LNCaP [6]) [%] | inhibition (INH) (LNCaP [7]) [%] | inhibition (INH) (KB [8]) [%] | Activity (Lu1 [9]) | inhibition (INH) (Lu1 [10]) [%] | T/C (P388) [%] |
| --- | --- | --- | --- | --- | --- | --- | --- | --- | --- | --- | --- | --- |
| CCC(=O)Oc1cc(-c2oc3cc(OC)c(OC)c(OC(=O)CC)c3c(=O)c2OC)ccc1OC | > 20 | 0.5 (≈ 1.03 µM) | 6.5 (≈ 13.4 µM) | 0.6 (≈ 1.23 µM) | 0.4 (≈ 0.822 µM) | 1 (≈ 2.06 µM) | – | – | – | – | – | – |
| COc1ccc(-c2oc3cc(OC)c(OC)c(OC(=O)c4ccccc4)c3c(=O)c2OC)cc1OC(=O)c1ccccc1 | > 20 | 4.3 (≈ 7.38 µM) | > 20 | > 20 | > 20 | 6.5 (≈ 11.2 µM) | – | – | – | – | – | – |
| COc1ccc(-c2oc3cc(OC)c(OC)c(OC(C)=O)c3c(=O)c2OC)cc1OC(C)=O | 15.9 (≈ 34.7 µM) | 0.4 (≈ 0.873 µM) | 0.1 (≈ 0.218 µM) | 0.2 (≈ 0.436 µM) | 0.1 (≈ 0.218 µM) | 0.7 (≈ 1.53 µM) | – | – | – | – | – | – |
| C=CCCC(=O)Oc1cc(-c2oc3cc(OC)c(OC)c(OC(=O)CCC=C)c3c(=O)c2OC)ccc1OC | 15 (≈ 27.9 µM) | 0.6 (≈ 1.11 µM) | 5.5 (≈ 10.2 µM) | 0.6 (≈ 1.11 µM) | 0.7 (≈ 1.3 µM) | 1.4 (≈ 2.6 µM) | – | – | – | – | – | – |
| CCCCCC(=O)Oc1cc(-c2oc3cc(OC)c(OC)c(OC(=O)CCCCC)c3c(=O)c2OC)ccc1OC | > 20 | 0.4 (≈ 0.701 µM) | 11.1 (≈ 19.5 µM) | 0.5 (≈ 0.876 µM) | 0.5 (≈ 0.876 µM) | 0.7 (≈ 1.23 µM) | 0 | 0 | 0 | inactive | 0 | 100 |
| CCCC(=O)Oc1cc(-c2oc3cc(OC)c(OC)c(OC(=O)CCC)c3c(=O)c2OC)ccc1OC | 11.7 (≈ 22.7 µM) | 0.6 (≈ 1.17 µM) | > 20 | 0.5 (≈ 0.972 µM) | 0.8 (≈ 1.55 µM) | 1.7 (≈ 3.3 µM) | – | – | – | – | – | – |
| COc1ccc(-c2oc3cc(OC)c(OC)c(O)c3c(=O)c2OC)cc1O [CASTICIN] | 12.7 (≈ 33.9 µM) | 0.2 (≈ 0.534 µM) | 0.6 (≈ 1.6 µM) | 0.2 (≈ 0.534 µM) | 0.5 (≈ 1.34 µM) | 0.8 (≈ 2.14 µM) | – | – | – | – | – | – |
| COc1ccc(-c2oc3cc(OC)c(OC)c(O)c3c(=O)c2OC)cc1OC(=O)c1ccccc1 | > 20 | 3.6 (≈ 7.52 µM) | 20 (≈ 41.8 µM) | > 20 | > 20 | 16.5 (≈ 34.5 µM) | – | – | – | – | – | – |
| COc1ccc(-c2oc3cc(OC)c(OC)c(OC)c3c(=O)c2OC)cc1OC [HEXAMETHOXYFLAVONE] | > 20 | > 20 | > 20 | > 20 | > 20 | > 20 | – | – | – | – | – | – |
